This is one part of a sample in which hits are shown more often than they occur.
XBP1 UPR activ: activators of adaptive XBP1 UPR arm, primary screen, cell-based, CHO-XBP1 luciferase reporter, luminescence, uHTS | IRE1-XBP1 UPR activation; percent of tunicamycin response, DMSO as zero | activation, % at 20 µM | actives 0.33% (n = 330,000);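 active = versus positive control, 20 µM dose yields 30% or more activation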;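 also: 100% = tunicamycin at 10 µg/mL and 0% = DMSO only wells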
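assay system = CHO-XBP1 luciferase reporter cells | amount = 1000 cells/well | buffer or medium = F12 plus 10% FBS | compound dosing = single point, 20 µM final compound, 1% DMSO | incubation = 16-18 h cell attachment at 37 °C, then 6 h compound exposure | detection = Steady-Glo luminescence read | controls = tunicamycin 10 µg/mL and vehicle-only wells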
iPSC survival up: enhancers of single-cell hiPSC survival, primary screen, ATPlite luminescence | 100% = ROCK inhibitor wells, 0% = DMSO | survival enhancement, % at 20 µM | actives 0.044% (n = 360,000) | AID 602274, 2012; in the data active = survival enhancement above about 18%;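 also: cells exposed to compounds for 16 hours before the ATP read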
CHOP inh: inhibitors of CHOP promoter induction, primary screen, cell-based, unfolded protein response, luciferase reporter | CHO-K1 CHOP-promoter luciferase, tunicamycin-induced, 15-18 h | inhibition, % at 10 µM | actives 3.8% (n = 220,000) | AID 2732, 2010;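 active = compounds that reduced the stress-induced luciferase reporter signal by more than about 70% of percent inhibition, limit read from the data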;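 also: 0% = tunicamycin plus vehicle and 100% = wells without tunicamycin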
CHOP UPR activ: activators of apoptotic CHOP UPR arm, primary screen, cell-based, CHO-CHOP luciferase reporter, luminescence, uHTS; AID 449763, 2010; UPR activation; percent of tunicamycin response over DMSO baseline; activation, % at 10 µM; actives 0.34% (n = 330,000);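 active = at 10 µM dose, activation of 40% or more, normalized to positive control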;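 also: 100% = tunicamycin at 10 µg/mL and 0% = DMSO alone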
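System: CHO CHOP reporter cells. Amount: 500 cells per well. Buffer or medium: F12 medium, 10% FBS. Compound dosing: one dose, 10 µM in 0.5% DMSO. Incubation: 6 h compound exposure at 37 °C after overnight seeding. Technique: Steady-Glo luciferase luminescence. Benchmarks: tunicamycin and DMSO controls.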
H9c2 protect: cardioprotection against H2O2-induced cell death, primary screen, uHTS, H9c2 cells, ATPLite luminescence; H9c2 cardiomyocytes, H2O2 injury protection, 2 h; protection from H2O2 cell death, % at 20 µM; actives 0.63% (n = 360,000); AID 588492, 2011;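 active = compounds giving at least 50% protection of heart cells from peroxide-induced death in the single-dose screen, raw or plate-pattern-corrected value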;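 also: 0% = DMSO wells with peroxide and 100% = DMSO wells without peroxide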
* = called active by the depositor; / = no result shown.

SMILES	XBP1 UPR activ	iPSC survival up	CHOP inh	CHOP UPR activ	H9c2 protect
Cc1cccc(C(=O)NNC(=S)NC(=O)c2cccs2)c1	8	0	/	2	9
CSc1nc2sc3c(c2c(=O)[nH]1)CCC3	-2	-1	-7	0	52*
Cc1oc(-c2ccc3c(c2)OCCO3)cc1C(=O)O	-6	2	72*	-7	-4
O=C1C=CC(O)C2(CO)OC12 (stereo not given)	/	-2	/	/	0
NC(=S)c1ccc[n+]([C@@H]2O[C@@H](COP(=O)([O-])OP(=O)(O)OC[C@H]3O[C@@H](n4cnc5c(N)ncnc54)C(OP(=O)(O)O)[C@H]3O)C(O)C2O)c1 (stereo not given in full)	/	/	-6	/	/
Cc1nc2ncnn2c(N2CCN(c3cccc(C(F)(F)F)c3)CC2)c1C	1	-2	73*	6	-19
CCOC(=O)c1c(NC(=O)COC)sc2c1CCCC2	-1	-2	86*	0	-1
COC(=O)[C@]1(Cc2ccccc2)N[C@H](CN(C)C(=O)Nc2ccccc2)[C@@H]2C(=O)N(C)C(=O)[C@@H]21	2	28*	/	0	1
COC(=O)c1c(C)[nH]c(C(=O)/C=C/c2ccccc2)c1C	-2	-3	76*	4	-17
COC(=O)[C@H](CC(C)C)NC(=O)/C=C/[C@H]1O[C@@H](n2ccc(=O)[nH]c2=O)[C@H](O)[C@@H]1O	/	-1	/	/	2
CC1Cc2nc(SCC(=O)Nc3nc4ccccc4s3)n(C)c(=O)c2S1 (stereo not given)	0	0	75*	1	-11
CCOC(=O)c1cnc(SC)nc1Sc1ccccc1	-1	5	75*	-1	-8
Cn1c2nc(=O)n(-c3ccccc3)c(=O)c-2nc2c1CCCC2	/	0	/	/	2
CCOC(=O)c1cc2c(c(CCO)n1)[C@@H](CCO)N(S(=O)(=O)C(C)(C)C)C2	/	2	/	/	-3
COc1ccccc1CCC(=O)Nc1ccc(S(=O)(=O)Nc2ncccn2)cc1	/	3	/	/	-7
Cc1ccc(C(=O)Nc2cccc(C(F)(F)F)c2)cc1NC(=O)c1cnnc2ccccc12	-4	-1	89*	2	12
CCc1nc2ccc(C(=O)Nc3ccc(C(N)=O)cc3)cn2c1N(CCC(C)C)CCN(C)C	/	-2	/	/	6
COc1ccc(/C(C)=N/OC/C(O)=C(\C#N)c2nc3ccccc3[nH]2)cc1OC	-2	-3	39	-1	6
CC(=O)NCC1(c2ccccc2)CCN(CCCC(=O)c2ccc(F)cc2)CC1	/	-1	/	/	-1
Cc1ccc(N2CCN(C(=O)c3ccccc3Br)CC2)c(C)c1	0	-2	87*	0	-24
O=C1N(Cc2ccc(F)cc2Cl)c2ccccc2C12OCCCO2	8	-2	80*	1	-3
N#C/C(=N\Nc1cccc([N+](=O)[O-])c1)C(=O)c1ccc(Br)cc1	1	1	79*	2	-24
Cc1ccc(OCc2nc(-c3ccccc3)no2)cc1	2	0	19	8	-13
COc1ccc2c(c1)CCc1c(C(=O)NCCc3ccc(OC)c(OC)c3)noc1-2	-2	-1	3	0	-6
O=C(Cc1csc(Nc2nc(=S)[nH]c3ccccc23)n1)NCc1cccc(Cl)c1	16	0	80*	0	11
OC(CN1CCN(C(c2ccccc2)c2ccccc2)CC1)c1ccccc1 (stereo not given)	-5	-1	/	0	-6
CNC(=O)c1cc(Oc2ccc(NC(=O)Nc3ccc(Cl)c(C(F)(F)F)c3)cc2)ccn1	-4	2	/	9	-34
NC(N)=N/N=C/c1ccc(OCc2ccccc2)c(OCc2ccccc2)c1	0	-1	/	63*	-22
COc1ccc(N2C(=O)CC(c3ccccc3)C2=O)cc1 (stereo not given)	0	0	6	0	3
